Measurements reported in ChEMBL document CHEMBL4732250, “Investigations on substituted (2-aminothiazol-5-yl)(imidazo[1,2-a]pyridin-3-yl)methanones for the treatment of Alzheimer's disease” (Bioorg Med Chem, 2021).

How the values were obtained:
Type in all cases: functional
Rattus norvegicus [1] = test: Antiinflammatory activity in Sprague-Dawley rat acute model of carrageenan-induced paw edema assessed as inhibition of rat paw edema at 50 mg/kg, po pre treated for 1 hr followed by carrageenan-stimulation and measured after 3 hrs by plethysmometeric method relative to control; settings: time 4 hrs
How it was run: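 SD rats of either sex, 150–200 g, n = 6, dosed orally in 0.2% agar suspension. After 1 h, 0.1 mL 1% carrageenan in saline injected into the left hind sub-plantar paw. Paw volume measured by mercury plethysmometer before and 3 h after injection. % edema inhibition calculated. Mean ± SEM.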

Rattus norvegicus [2] = test: Antiinflammatory activity in Sprague-Dawley rat chronic model of formalin-induced paw edema assessed as inhibition of rat paw edema at 40 mg/kg, po pre treated for 1 hr followed by formalin-stimulation and measured after 5 days by plethysmometeric method relative to control; settings: 120 h, time 5 day
How it was run: (§1)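 Chronic paw edema. Oral pre-dose in 0.2% agar; after 1 h, 0.1 mL 2% formalin in saline injected into the left hind sub-plantar paw, repeated on 5 consecutive days. Paw volume by plethysmometer. % inhibition of edema size relative to disease control, days 1–5. n = 6, mean ± SEM, one-way ANOVA with Tukey's test.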

Rattus norvegicus [3] = test: Antiinflammatory activity in Sprague-Dawley rat chronic model of formalin-induced paw edema assessed as inhibition of rat paw edema at 40 mg/kg, po pre treated for 1 hr followed by formalin-stimulation and measured after 3 days by plethysmometeric method relative to control; settings: 72 h, time 3 day; how it was run: as §1
Rattus norvegicus [4] = test: Antiinflammatory activity in Sprague-Dawley rat chronic model of formalin-induced paw edema assessed as inhibition of rat paw edema at 40 mg/kg, po pre treated for 1 hr followed by formalin-stimulation and measured after 1 day by plethysmometeric method relative to control; settings: 24 h; how it was run: as §1
Rattus norvegicus [5] = test: Antiinflammatory activity in Sprague-Dawley rat chronic model of formalin-induced paw edema assessed as inhibition of rat paw edema at 40 mg/kg, po pre treated for 1 hr followed by formalin-stimulation and measured after 4 days by plethysmometeric method relative to control; settings: 96 h, time 4 day; how it was run: as §1
Rattus norvegicus [6] = test: Antiinflammatory activity in Sprague-Dawley rat chronic model of formalin-induced paw edema assessed as inhibition of rat paw edema at 40 mg/kg, po pre treated for 1 hr followed by formalin-stimulation and measured after 2 days by plethysmometeric method relative to control; settings: 48 h, time 2 day; how it was run: as §1
Rattus norvegicus [7] = test: Antiinflammatory activity in Sprague-Dawley rat chronic model of formalin-induced paw edema assessed as inhibition of rat paw edema at 50 mg/kg, po pre treated for 1 hr followed by formalin-stimulation and measured after 2 days by plethysmometeric method relative to control; settings: 48 h, time 2 day; how it was run: as §1
Rattus norvegicus [8] = test: Antiinflammatory activity in Sprague-Dawley rat chronic model of formalin-induced paw edema assessed as inhibition of rat paw edema at 50 mg/kg, po pre treated for 1 hr followed by formalin-stimulation and measured after 3 days by plethysmometeric method relative to control; settings: 72 h, time 3 day; how it was run: as §1
Rattus norvegicus [9] = test: Antiinflammatory activity in Sprague-Dawley rat chronic model of formalin-induced paw edema assessed as inhibition of rat paw edema at 50 mg/kg, po pre treated for 1 hr followed by formalin-stimulation and measured after 1 day by plethysmometeric method relative to control; settings: 24 h; how it was run: as §1
Rattus norvegicus [10] = test: Antiinflammatory activity in Sprague-Dawley rat chronic model of formalin-induced paw edema assessed as inhibition of rat paw edema at 50 mg/kg, po pre treated for 1 hr followed by formalin-stimulation and measured after 5 day by plethysmometeric method relative to control; settings: 120 h; how it was run: as §1
Rattus norvegicus [11] = test: Antiinflammatory activity in Sprague-Dawley rat chronic model of formalin-induced paw edema assessed as inhibition of rat paw edema at 50 mg/kg, po pre treated for 1 hr followed by formalin-stimulation and measured after 4 days by plethysmometeric method relative to control; settings: 96 h, time 4 day; how it was run: as §1

Structure (SMILES)	inhibition in vivo at 50 mg/kg (Rattus norvegicus [1]) [%]	inhibition in vivo at 50 mg/kg (Rattus norvegicus [7]) [%]	inhibition in vivo at 50 mg/kg (Rattus norvegicus [8]) [%]	inhibition in vivo at 50 mg/kg (Rattus norvegicus [9]) [%]	inhibition in vivo at 50 mg/kg (Rattus norvegicus [10]) [%]	inhibition in vivo at 50 mg/kg (Rattus norvegicus [11]) [%]	further results
Cc1cccn2c(C(=O)c3sc(N)nc3-c3ccccc3)cnc12	20	–	–	–	–	–	–
Cc1ccc(-c2cc(C(F)(F)F)nn2-c2ccc(S(N)(=O)=O)cc2)cc1 [CELECOXIB]	–	–	–	–	–	–	inhibition in vivo at 40 mg/kg (Rattus norvegicus [2]): 68%; inhibition in vivo at 40 mg/kg (Rattus norvegicus [3]): 70%; inhibition in vivo at 40 mg/kg (Rattus norvegicus [4]): 67%; inhibition in vivo at 40 mg/kg (Rattus norvegicus [5]): 70%; inhibition in vivo at 40 mg/kg (Rattus norvegicus [6]): 74%
Cc1cccn2c(C(=O)c3sc(N)nc3N(C)C)cnc12	81	56	56	55	54	54	–
Cc1ccn2c(C(=O)c3cnc(N)s3)cnc2c1	77	24	36	30	18	23	–
Nc1nc(-c2ccccc2)c(C(=O)c2cnc3ccccn23)s1	40	–	–	–	–	–	–
